Experimental data published in ChEMBL document CHEMBL4270591, “Exploitation of new chalcones and 4H-chromenes as agents for cancer treatment” (Eur J Med Chem, 2018).

What was measured:
MCF7 [1] = assay: Anticancer activity against human MCF7 cells assessed as cell viability at 10 uM after 72 hrs by sulforhodamine B assay relative to control; format: functional; details: MCF7, 72 h, read-out: Activity
MCF7 [2] = assay: Anticancer activity against human MCF7 cells assessed as cell viability at 30 uM after 72 hrs by sulforhodamine B assay relative to control; format: functional; details: MCF7, 72 h, read-out: Activity
Hs-578T [3] = assay: Anticancer activity against human Hs 578T cells assessed as cell viability at 10 uM after 72 hrs by sulforhodamine B assay relative to control; format: functional; details: read-out: Activity
Hs-578T [4] = assay: Anticancer activity against human Hs 578T cells assessed as cell viability at 30 uM after 72 hrs by sulforhodamine B assay relative to control; format: functional; details: read-out: Activity
[5] = Cytotoxicity against human MCF10A cells assessed as cell viability at 10 uM after 72 hrs by sulforhodamine B assay relative to control; format: cell-based, MCF-10A; details: read-out: Activity
[6] = Cytotoxicity against human MCF10A cells assessed as cell viability at 30 uM after 72 hrs by sulforhodamine B assay relative to control; format: cell-based, MCF-10A; details: read-out: Activity
MCF7 [7] = assay: Anticancer activity against human MCF7 cells after 72 hrs by sulforhodamine B assay; format: functional, cell-based; details: MCF7, 72 h
Method in brief: (§1)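 Cells seeded at 3000 cells/100 µL per well, left to adhere overnight (18-20 h), then exposed to a range of compound concentrations for 72 h. Vehicle control was 0.5% DMSO. Cytotoxicity was read by sulforhodamine B at 490 nm, with 690 nm as background. IC50 came from sigmoidal variable-slope nonlinear regression on log-transformed data, from at least three independent experiments, each in triplicate.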

Hs-578T [8] = assay: Anticancer activity against human Hs 578T cells after 72 hrs by sulforhodamine B assay; format: functional, cell-based; method in brief: as §1
MCF-10A = assay: Cytotoxicity against human MCF10A cells after 72 hrs by sulforhodamine B assay; format: cell-based; method in brief: as §1

SMILES: COc1cccc(C(=O)/C=C/c2cc(Cl)ccc2O)c1
- viability at 10 µM (MCF7 [1]): 38.2%
- viability at 30 µM (MCF7 [2]): 26.3%

SMILES: COc1cccc(C(=O)/C=C/c2cc(Br)cc(OC)c2O)c1
- viability at 10 µM (MCF7 [1]): 77.3%
- viability at 30 µM (MCF7 [2]): 63.1%
- viability at 10 µM (Hs-578T [3]): 74.2%
- viability at 30 µM (Hs-578T [4]): 69.8%
- viability at 72 h, 10 µM [5]: 33.5%
- viability at 72 h, 30 µM [6]: 47%

SMILES: N#CC1=C(N)Oc2c(F)cc(F)cc2C1CC(=O)c1ccccc1 (stereo not drawn)
- viability at 10 µM (MCF7 [1]): 99.6%
- viability at 30 µM (MCF7 [2]): 76.9%
- viability at 10 µM (Hs-578T [3]): 92.4%
- viability at 30 µM (Hs-578T [4]): 144%
- viability at 72 h, 10 µM [5]: 53.8%
- viability at 72 h, 30 µM [6]: 128%

SMILES: Cc1ccc(C(=O)/C=C/c2cc(Br)ccc2O)cc1
- viability at 10 µM (MCF7 [1]): 27.3%
- viability at 30 µM (MCF7 [2]): 31.8%
- viability at 10 µM (Hs-578T [3]): 55.8%
- viability at 30 µM (Hs-578T [4]): 46.7%
- viability at 72 h, 10 µM [5]: 32.4%
- viability at 72 h, 30 µM [6]: 49.4%
- IC50 (MCF7 [7]): 2 µM
- IC50 (Hs-578T [8]): 1.6 µM
- IC50 (MCF-10A): 6.52 µM

SMILES: COC(=O)C1=C(N)Oc2ccc(Br)cc2C1CC(=O)c1ccc(Br)cc1 (stereo not drawn)
- viability at 10 µM (MCF7 [1]): 72.5%
- viability at 30 µM (MCF7 [2]): 34.8%
- viability at 10 µM (Hs-578T [3]): 90%
- viability at 30 µM (Hs-578T [4]): 94.8%
- viability at 72 h, 10 µM [5]: 39.9%
- viability at 72 h, 30 µM [6]: 43.2%

SMILES: O=C(/C=C/c1ccccc1O)c1ccccc1
- viability at 10 µM (MCF7 [1]): 71.9%
- viability at 30 µM (MCF7 [2]): 32.1%

SMILES: N#CC1=C(N)Oc2ccccc2C1CC(=O)c1ccccc1 (stereo not drawn)
- viability at 10 µM (MCF7 [1]): 82.7%
- viability at 30 µM (MCF7 [2]): 78.6%

SMILES: COC(=O)C1=C(N)Oc2ccc(Br)cc2C1CC(=O)c1ccc(Cl)cc1 (stereo not drawn)
- viability at 10 µM (MCF7 [1]): 67.6%
- viability at 30 µM (MCF7 [2]): 32.4%

SMILES: COc1cc(Br)cc2c1OC(N)=C(C#N)C2CC(=O)c1ccc(Cl)cc1 (stereo not drawn)
- viability at 10 µM (MCF7 [1]): 49.6%
- viability at 30 µM (MCF7 [2]): 33.3%
- viability at 10 µM (Hs-578T [3]): 90.7%
- viability at 30 µM (Hs-578T [4]): 90.7%
- viability at 72 h, 10 µM [5]: 36.8%
- viability at 72 h, 30 µM [6]: 41.6%

SMILES: COc1cc(Br)cc(/C=C/C(=O)c2ccc(Cl)cc2)c1O
- viability at 10 µM (MCF7 [1]): 53.3%
- viability at 30 µM (MCF7 [2]): 28%
- viability at 10 µM (Hs-578T [3]): 53.8%
- viability at 30 µM (Hs-578T [4]): 60.3%
- viability at 72 h, 10 µM [5]: 35.2%
- viability at 72 h, 30 µM [6]: 47.8%
- IC50 (MCF7 [7]): 5.15 µM
- IC50 (Hs-578T [8]): 5.33 µM
- IC50 (MCF-10A): 12.1 µM

SMILES: COc1cc(Br)cc2c1OC(N)=C(C#N)C2CC(=O)c1ccccc1 (stereo not drawn)
- viability at 10 µM (MCF7 [1]): 99.1%
- viability at 30 µM (MCF7 [2]): 36.7%
- viability at 10 µM (Hs-578T [3]): 100%
- viability at 30 µM (Hs-578T [4]): 155%
- viability at 72 h, 10 µM [5]: 45.9%
- viability at 72 h, 30 µM [6]: 45.9%

SMILES: Cc1ccc(C(=O)/C=C/c2cccc(Br)c2)cc1
- viability at 10 µM (MCF7 [1]): 60.4%
- viability at 30 µM (MCF7 [2]): 34%

SMILES: COc1cc(Br)cc(/C=C/C(=O)c2ccc(Br)cc2)c1O
- viability at 10 µM (MCF7 [1]): 64.6%
- viability at 30 µM (MCF7 [2]): 48.3%

SMILES: COC(=O)C1=C(N)Oc2ccc(Br)cc2C1CC(=O)c1ccccc1 (stereo not drawn)
- viability at 10 µM (MCF7 [1]): 107%
- viability at 30 µM (MCF7 [2]): 41.3%

SMILES: Cc1ccc(C(=O)CC2C(C#N)=C(N)Oc3ccc(Br)cc32)cc1 (stereo not drawn)
- viability at 10 µM (MCF7 [1]): 69%
- viability at 30 µM (MCF7 [2]): 32.3%
- viability at 10 µM (Hs-578T [3]): 88.8%
- viability at 30 µM (Hs-578T [4]): 46.3%
- viability at 72 h, 10 µM [5]: 133%
- viability at 72 h, 30 µM [6]: 33.5%

SMILES: COC(=O)C1=C(N)Oc2c(OC)cc(Br)cc2C1CC(=O)c1ccc(Br)cc1 (stereo not drawn)
- viability at 10 µM (MCF7 [1]): 50.2%
- viability at 30 µM (MCF7 [2]): 31.9%

SMILES: COC(=O)C1=C(N)Oc2c(OC)cc(Br)cc2C1CC(=O)c1ccc(Cl)cc1 (stereo not drawn)
- viability at 10 µM (MCF7 [1]): 80.3%
- viability at 30 µM (MCF7 [2]): 33.8%
- viability at 10 µM (Hs-578T [3]): 63%
- viability at 30 µM (Hs-578T [4]): 90.2%
- viability at 72 h, 10 µM [5]: 40.9%
- viability at 72 h, 30 µM [6]: 47.8%

SMILES: COc1ccc(O)c(/C=C/C(=O)c2ccc(Cl)cc2)c1
- viability at 10 µM (MCF7 [1]): 86.9%
- viability at 30 µM (MCF7 [2]): 29.3%
- viability at 10 µM (Hs-578T [3]): 106%
- viability at 30 µM (Hs-578T [4]): 102%
- viability at 72 h, 10 µM [5]: 35.7%
- viability at 72 h, 30 µM [6]: 48%

SMILES: N#CC1=C(N)Oc2ccc(Br)cc2C1CC(=O)c1ccc(Br)cc1 (stereo not drawn)
- viability at 10 µM (MCF7 [1]): 47.2%
- viability at 30 µM (MCF7 [2]): 34.2%
- viability at 10 µM (Hs-578T [3]): 67.6%
- viability at 30 µM (Hs-578T [4]): 93.8%
- viability at 72 h, 10 µM [5]: 32.6%
- viability at 72 h, 30 µM [6]: 43.6%
- IC50 (MCF7 [7]): 7.24 µM
- IC50 (Hs-578T [8]): 16.5 µM
- IC50 (MCF-10A): 14.7 µM

SMILES: COc1cccc2c1C(=O)c1c(O)c3c(c(O)c1C2=O)C[C@@](O)(C(=O)CO)C[C@@H]3O[C@H]1C[C@H](N)[C@H](O)[C@H](C)O1 [DOXORUBICIN]
- IC50 (Hs-578T [8]): 0.52 µM
- IC50 (MCF-10A): 1.54 µM

SMILES: O=C(/C=C/c1cc(F)cc(F)c1O)c1ccccc1
- viability at 10 µM (MCF7 [1]): 110%
- viability at 30 µM (MCF7 [2]): 37.6%
- viability at 10 µM (Hs-578T [3]): 96.5%
- viability at 30 µM (Hs-578T [4]): 114%
- viability at 72 h, 10 µM [5]: 37.4%
- viability at 72 h, 30 µM [6]: 41.4%

SMILES: COc1cc(Br)cc(/C=C/C(=O)c2ccc(C)cc2)c1O
- viability at 10 µM (MCF7 [1]): 96.8%
- viability at 30 µM (MCF7 [2]): 61.5%
- viability at 10 µM (Hs-578T [3]): 84.6%
- viability at 30 µM (Hs-578T [4]): 64.2%
- viability at 72 h, 10 µM [5]: 155%
- viability at 72 h, 30 µM [6]: 148%

SMILES: COc1cc(Br)cc(/C=C/C(=O)c2ccccc2)c1O
- viability at 10 µM (MCF7 [1]): 67%
- viability at 30 µM (MCF7 [2]): 28.1%
- viability at 10 µM (Hs-578T [3]): 46.9%
- viability at 30 µM (Hs-578T [4]): 106%
- viability at 72 h, 10 µM [5]: 34.4%
- viability at 72 h, 30 µM [6]: 40.7%

SMILES: COC(=O)C1=C(N)Oc2c(OC)cc(Br)cc2C1CC(=O)c1cccc(OC)c1 (stereo not drawn)
- viability at 10 µM (MCF7 [1]): 142%
- viability at 30 µM (MCF7 [2]): 94.9%

SMILES: Cc1ccc(C(=O)/C=C/c2cc(F)cc(F)c2O)cc1
- viability at 10 µM (MCF7 [1]): 33.9%
- viability at 30 µM (MCF7 [2]): 35.3%

SMILES: COc1cc(Br)cc2c1OC(N)=C(C#N)C2CC(=O)c1ccc(Br)cc1 (stereo not drawn)
- viability at 10 µM (MCF7 [1]): 39.7%
- viability at 30 µM (MCF7 [2]): 33.1%

SMILES: Cc1ccc(C(=O)CC2C(C#N)=C(N)Oc3ccc(Cl)cc32)cc1 (stereo not drawn)
- viability at 10 µM (MCF7 [1]): 85.5%
- viability at 30 µM (MCF7 [2]): 49%
- viability at 10 µM (Hs-578T [3]): 92.3%
- viability at 30 µM (Hs-578T [4]): 155%
- viability at 72 h, 10 µM [5]: 41.8%
- viability at 72 h, 30 µM [6]: 53.3%

SMILES: COC(=O)C1=C(N)Oc2c(OC)cccc2C1CC(=O)c1ccc(Cl)cc1 (stereo not drawn)
- viability at 10 µM (MCF7 [1]): 89.8%
- viability at 30 µM (MCF7 [2]): 63.8%

SMILES: COc1cc(Br)cc2c1OC(N)=C(C#N)C2CC(=O)c1ccc(C)cc1 (stereo not drawn)
- viability at 10 µM (MCF7 [1]): 116%
- viability at 30 µM (MCF7 [2]): 52.8%

SMILES: COc1cccc(C(=O)CC2C(C#N)=C(N)Oc3ccc(Br)cc32)c1 (stereo not drawn)
- viability at 10 µM (MCF7 [1]): 51.2%
- viability at 30 µM (MCF7 [2]): 34.4%
- viability at 10 µM (Hs-578T [3]): 71.5%
- viability at 30 µM (Hs-578T [4]): 37.9%
- viability at 72 h, 10 µM [5]: 101%
- viability at 72 h, 30 µM [6]: 43.7%
- IC50 (MCF7 [7]): 5.94 µM
- IC50 (Hs-578T [8]): 10.3 µM
- IC50 (MCF-10A): 18.9 µM

SMILES: COC(=O)C1=C(N)Oc2ccc(Cl)cc2C1CC(=O)c1ccccc1 (stereo not drawn)
- viability at 10 µM (MCF7 [1]): 87.2%
- viability at 30 µM (MCF7 [2]): 44.2%
